Bioassay records deposited in PubChem BioAssay by several laboratories.
Most compounds without a hit are left out; they make up all but 6.4% or so of the library.
Jurkat tox 60K: cytotoxicity toward Jurkat T cells, primary screen, cytotoxicity control, cell-based, Jurkat E6.1, 60K MLSMR library; Jurkat E6.1 viability, ATP luminescence, 48 h; inhibition, % at 4 µM; 1.2% of 56,000 active; AID 463, 2006;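 active = inhibition above the mean inhibition of all tested compounds plus 3 SD, cut at about 28% in these data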
HUVEC prolif 384: inhibitors of HUVEC proliferation, primary screen, cell-based, 384-well | 1.1% of 86,000 active | viability, % at 10 µM (by protocol) | AID 648, 2007 | CellTiter-Glo luminescence, 72 h; active compounds read low;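 active = viability at or below 30%; inactive = viability above 30%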;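 also: 100% = median luminescence of DMSO-only cell control wells on each plate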
Ecoli WT expand: growth inhibitors of wild-type E. coli, primary screen, strain BW25113, expanded library, OD600 | OD600 absorbance | 0.15% of 98,000 active | AID 710, 2007 | growth inhibition, % at 100 µM;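 active = growth inhibition above about 50% at one test dose, limit read from the data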;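 also: growth measured after 20 h incubation at 37 °C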
tolC growth inh: growth inhibitors of E. coli tolC mutant, primary screen, strain BW25113 ΔtolC::kan, 384-well; OD615; growth inhibition, % at 10 µM (by protocol); 2.2% of 65,000 active;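 active = growth inhibition at or above a cutoff equal to the mean over every tested compound plus 3 SD, cut at about 60% in these data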;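 also: growth measured after 20 h incubation at 37 °C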
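Test system: tolC-deleted E. coli BW25113 | Medium: LB with kanamycin 50 µg/mL | Compound dosing: Single concentration, 10 µM final per compound | Schedule: 37 °C, 20 h exposure | Measured by: OD at 615 nm | Evaluation: Percent growth inhibition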
Fibroblast inh: antiproliferative effect on LL 47 fibroblasts – human, LL 47 cells, CellTiter-Glo luminescence, primary screen | 1.1% of 85,000 active | AID 719, 2007 | LL 47 human lung fibroblast viability, ATP luminescence; active compounds read low | viability, % at 10 µM;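 active = viability at or below 50% in the single dose screen; inactive = viability above 50%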;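 also: compound exposure lasted 72 h before the ATP readout; 100% = median luminescence of untreated cell-only wells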
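Assay system: human lung fibroblast line LL 47, low passage. Input: 1,150 fibroblasts seeded per well. Times: overnight cell rest, 72 h compound treatment at 37 °C. Evaluation: % viability of median cell-only signal. Technique: luminescent ATP detection, CellTiter-Glo. Control set: cell-only wells, no compound.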
H69AR inhibit: proliferation blockers of H69AR lung cancer cells, primary screen, cell-based, human, 86K library. viability, % at 10 µM. AID 598, 2007. H69AR lung tumor viability, ATP luminescence, 72 h; active compounds read low. 6% of 85,000 active;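 active = viability at or below 40%; inactive = viability above 40%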;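 also: multidrug resistant small cell line overexpressing MRP-1 efflux transporter; 100% = mean luminescence of untreated control wells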
An asterisk follows results filed as active; / = no result shown.

SMILES | Jurkat tox 60K | HUVEC prolif 384 | Ecoli WT expand | tolC growth inh | Fibroblast inh | H69AR inhibit
O=C(COC(=O)c1cc([N+](=O)[O-])ccc1NCc1ccccc1)NC1CCCc2ccccc21 (centres undefined) | / | 72.2 | -10.0 | / | 55.6 | 37.5*
COc1ccccc1NC(=O)Oc1ccc(NC(=O)c2ccco2)cc1 | 6.2 | 86.7 | 7.0 | -7.5 | 96.1 | 94.6
CCOC(=O)C1=C(N)n2c(s/c(=C\c3ccco3)c2=O)=C(C(=O)OC(C)C)C1c1ccco1 (centres undefined) | / | / | -9.0 | 5.1 | / | /
Cc1nn2c(-c3cccc(NC(=O)c4ccco4)c3)nnc2c2ccccc12 | -8.2 | / | 0.0 | 25.9 | / | /
O=C(COc1ccccc1)Nc1ncc2c(n1)CCCC2=O | -1.1 | 104.1 | 0.0 | -13.1 | 100.4 | 96.9
COC(=O)c1ccc(C2c3c(n[nH]c3C)C(=O)N2c2ccc(C)cc2)cc1 (centres undefined) | 5.2 | 100.6 | 4.0 | 74.7* | 51.8 | 98.7
COc1ccc(Cn2cc3c(-c4ccc(F)cc4)nnc-3c3cc(OC)c(OC)cc32)cc1 | / | 2.3* | 3.0 | / | 2.2* | 1.3*
COc1ccc(-c2nc(N)n[nH]2)cc1 | / | 116.3 | 3.0 | / | 101.2 | 93.6
Cc1cc(-c2ccc(Cl)cc2)c(C#N)c(N)n1 | / | 78.7 | -10.0 | / | 81.9 | 98.0
CC(=O)c1c(C)n(-c2ccccc2)c2ccc(O)cc12 | -1.3 | 71.2 | -2.0 | 19.9 | 96.2 | 62.9
COc1ccc(N=CC2=C(Nc3ccc(OC)cc3)c3c(C)nn(-c4ccccn4)c3CC2)cc1 | / | 3.0* | / | / | 71.0 | 39.0*
COc1ccc(-c2c(C)nn3c(N4CCC(C(=O)NCCN(C)C)CC4)cc(C)nc23)cc1OC | -1.8 | 72.4 | 4.0 | 1.0 | 83.4 | 30.0*
CC(=O)c1ccc(C(=O)Nc2nnc(-c3ccc(Cl)cc3)o2)cc1 | 1.2 | / | / | 100.0* | / | /
Cc1ccccc1NC1=C(Cl)C(=O)OC1OC(=O)c1ccco1 (centres undefined) | / | 76.0 | 1.0 | / | 101.4 | 9.9*
COc1ccccc1N1CCN(C(=O)CSc2nc(-c3ccccc3)cc(=O)[nH]2)CC1 | -2.7 | 75.6 | -3.0 | 8.8 | 99.0 | 91.4
c1ccc(-c2cnc(SCCN3CCOCC3)n2CC2CCCO2)cc1 (centres undefined) | / | 90.6 | / | / | 102.0 | 89.9
CCc1ccc(N(CC(=O)Nc2nc3ccc(C)cc3s2)S(=O)(=O)c2c(C)noc2C)cc1 | / | 49.8 | -19.0 | / | 97.8 | 3.3*
CCOC(=O)c1c(C)oc2c(F)c(F)c(F)c(F)c2c1=O | -8.1 | 8.7* | 4.0 | 2.8 | 58.6 | /
CCCn1c(=O)c2ccccc2n2c(SCCOc3ccccc3)nnc12 | -9.6 | 91.4 | 3.0 | 6.2 | 95.9 | 99.7
O=C(NCc1cccnc1)c1c[nH]c2cc3c(cc2c1=O)OCCO3 | 94.4* | 83.4 | -4.0 | -8.4 | 88.6 | 79.9
COCCCNC(=O)c1ccc(Cn2c(=O)c3ccccc3n(Cc3ccccc3C)c2=O)cc1 | / | 59.3 | -8.0 | / | 87.9 | 18.8*
CC(C)Oc1ccc(C(=O)NCc2cccnc2)cc1 | -2.0 | 96.5 | 8.0 | -4.8 | 92.1 | 99.0
Cc1ccc(-n2ncc3c(NCCCOC(C)C)ncnc32)c(C)c1 | / | 96.8 | 14.0 | 5.2 | 97.5 | 36.9*
O=c1cc(Nc2ccc3c(c2)OCCO3)[nH]c(=O)n1-c1ccc(Cl)cc1 | 9.5 | 73.6 | 7.0 | 16.3 | 89.7 | 8.8*
Clc1ccc(OCc2nn3c(-c4ccco4)nnc3s2)c(Cl)c1 | -13.5 | 102.0 | 6.0 | -9.8 | 94.3 | 34.4*
SMILES | Jurkat tox 60K | HUVEC prolif 384 | Ecoli WT expand | tolC growth inh | Fibroblast inh | H69AR inhibit
O=C(NCc1ccccc1)c1noc2c1CCCC2 | 56.1* | 91.2 | -7.0 | -8.9 | 89.8 | 62.1
O=C(Nc1ccc(F)cc1)c1cc(S(=O)(=O)Nc2ccc(F)cc2)cs1 | / | / | 16.0 | / | / | /
Cc1ccc(Cl)cc1N1CCN(Cc2nc3c(c(=O)[nH]c(=O)n3C)n2Cc2ccccc2F)CC1 | 6.5 | 42.2 | / | 40.2 | 85.5 | 18.8*
CS(=O)(=O)N(CC(=O)N1CCCC1)c1cccc(Cl)c1Cl | 1.4 | 107.8 | -2.0 | -14.0 | 98.1 | 103.7
N=c1nc(N)nc2n1NC(c1ccc(F)cc1)=CS2 | / | 29.8* | 7.0 | 3.4 | 90.7 | 93.1
CCOC(=O)COc1ccc(S(=O)(=O)NCCC2=CCCCC2)cc1 | -1.5 | 4.4* | 2.0 | 8.3 | 92.8 | 92.1
CCc1c(O)nc(SCC(=O)Nc2ccccc2)n(-c2ccccc2)c1=O | -2.5 | 89.4 | -6.0 | 6.1 | 98.5 | 105.4
COC(=O)CN1C(=O)C(O)(CC(=O)c2ccc(C)cc2)c2cc(Br)ccc21 (centres undefined) | -8.0 | / | 2.0 | 0.1 | / | /
CCCNC(=O)NC(=O)COc1c(F)c(F)cc(F)c1F | / | 110.3 | 5.0 | / | 107.8 | 90.8
CCOc1ccccc1-c1nc(-c2ccc(NC(=O)Cc3ccc(OC)cc3)cc2)no1 | 5.0 | 19.7* | -7.0 | -7.9 | 65.2 | 10.6*
Cc1cc(C)nc(N2CCC(C(=O)NCc3cccs3)CC2)n1 | -0.7 | 111.8 | -4.0 | 1.9 | 102.0 | 94.3
COc1ccc(C(=O)Nc2ccc3c(c2)OCCO3)cc1 | / | 79.2 | / | / | 95.0 | 89.7
COc1ccc(C)cc1NC(=O)C1CCCCC1C(=O)O (centres undefined) | -0.1 | 102.0 | -3.0 | 2.2 | 105.4 | 74.0
O=C1CC(c2c[nH]c3ccccc23)C(=O)N1 (centres undefined) | 9.8 | 106.3 | 4.0 | 3.4 | 89.9 | 104.8
Cc1ccc(-c2nc(CS(=O)CC(=O)NCCN3CCCC3)c(C)o2)cc1 (centres undefined) | -4.0 | 100.7 | -11.0 | -3.1 | 107.6 | 98.6
COc1ccccc1-c1nnc2sc(-c3ccc(N(C)C)cc3)nn12 | 99.2* | / | / | 52.2 | / | /
O=C1CSC(=S)N1CC1CCCO1 (centres undefined) | 3.9 | 95.0 | 9.0 | -6.8 | 93.2 | 19.9*
CCCOc1c(Cl)cc(/C=N/O)cc1OCC | / | 72.3 | 2.0 | / | 86.9 | 59.5
O=C(c1ccc(O)cc1)c1ccc(Cl)cc1 | / | / | 20.0 | 24.5 | / | /
Cc1ccc(S(=O)(=O)N/N=C\c2ccc(Cl)c([N+](=O)[O-])c2)cc1 | / | / | -3.0 | / | / | /
Cc1ccccc1C(=O)Nc1ccccc1 | -3.1 | 98.2 | -6.0 | 10.2 | 104.5 | 110.2
Cc1ccccc1NC1=C(Cl)C(=O)OC1NC(=O)c1ccccc1 (centres undefined) | / | 104.1 | -7.0 | / | 94.2 | 64.4
CSc1nc2c(c(-c3ccc(O)cc3)c1C#N)CCC2 | 8.8 | 83.0 | -1.0 | 25.7 | 94.2 | 26.2*
COC(=O)CSc1nc2c(c(=O)n(C)c(=O)n2C)n1CCCc1ccccc1 | -6.8 | 84.1 | -2.0 | 8.0 | 91.0 | 85.0
O=C(NCC12CC3CC(CC(C3)C1)C2)c1cc2n(n1)C(C(F)(F)F)CC(c1ccco1)N2 (centres undefined) | 2.6 | 55.1 | 0.0 | 34.6 | 78.0 | 34.1*
CC(=O)c1cccc(Nc2nc(-c3cccc([N+](=O)[O-])c3)cs2)c1 | / | / | -7.0 | / | / | /
O=C(NCc1cccnc1)c1noc2c1CCCC2 | 5.5 | 101.9 | 7.0 | -17.0 | 100.1 | 101.6
